{"source": "ChEMBL document CHEMBL3860103", "about": "“Antibacterial and Antibiofilm Activity of Cationic Small Molecules with Spatial Positioning of Hydrophobicity: An in Vitro and in Vivo Evaluation” (J Med Chem, 2016)", "key": {"[1]": {"test": "Toxicity in HEK293 cells assessed as induction of cell death at 64 ug/ml incubated for 24 hrs by calcein AM and propidium iodide dye based fluorescence microscopy", "conditions": "human, hek293, 24 h", "method_in_brief": "(§1)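 HEK 293 cells seeded ~10^4 cells/well, treated with compounds for 24 h (16, 32 or 64 µg/mL); 0.1% Triton X positive, untreated negative control. Stained with calcein AM (2 µM) and PI (4.5 µM) 15 min at 37 °C, 5% CO2; imaged by fluorescence microscopy, 20X objective.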"}, "Staphylococcus aureus [2]": {"tested_on": "Staphylococcus aureus", "test": "Induction of biofilm disruption in Staphylococcus aureus assessed as reduction in log bacterial burden at 32 ug/ml after 24 hrs by confocal laser-scanning microscopy", "assay_type": "functional", "method_in_brief": "(§2)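 Established coverslip biofilms (S. aureus 24 h in nutrient medium + 1% glucose + 1% NaCl; E. coli 72 h in M9 + 0.5% glycerol + 0.02% casamino acid; 37 °C) washed, then exposed to 32 µg/mL for 24 h at 37 °C. Matrix dissolved with trypsin-EDTA, serially diluted, plated on nutrient agar; viability as log10 CFU/mL versus media-only control.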"}, "Staphylococcus aureus [3]": {"tested_on": "Staphylococcus aureus", "test": "(§3) Antibacterial activity against Staphylococcus aureus infected in BALB/c mouse model of superficial skin infection and biofilm formation assessed as reduction in bacterial load in skin at 40 mg/kg applied topically once daily for 4 days and measured 18 hrs after last dose", "assay_type": "functional", "method_in_brief": "(§4)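 Female BALB/c mice (6–8 weeks, 18–22 g) made neutropenic with cyclophosphamide i.p. (150 mg/kg, then 100 mg/kg 3 days later), anesthetized, backs shaved, wounded and infected with MRSA ATCC 33591. After 24 h biofilm formation, 40 mg/kg applied topically to wound once daily for 4 days (n = 5/group; untreated control). Skin collected 18 h after last dose for CFU/g; portions formalin-fixed for SEM.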"}, "Mus musculus [4]": {"tested_on": "Mus musculus", "test": "Toxicity in topically dosed mouse assessed as induction of inflammation at 200 mg/kg by OECD425 guidelines based method", "assay_type": "organism-based", "conditions": "in vivo, topical_or_ocular"}, "Escherichia coli [5]": {"tested_on": "Escherichia coli", "test": "Antibacterial activity against Escherichia coli incubated for 24 hrs", "assay_type": "functional", "method_in_brief": "(§5)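 Broth microdilution: 6 h cultures diluted to ~10^5 CFU/mL in medium; compounds 2-fold serially diluted in water, mixed 1:3 with bacterial suspension. Incubated 24 h, 37 °C; OD600 read. MIC = concentration with OD similar to medium-only control. Triplicate wells, experiments repeated at least twice.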"}, "[6]": {"test": "Induction of hemolysis in human RBC incubated for 1 hr", "assay_type": "cell-based, Erythrocyte", "conditions": "red blood cells", "method_in_brief": "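Washed human RBCs from heparinized blood, 5 vol% in PBS, mixed 3:1 with serially diluted compounds; 1 h at 37 °C. Centrifuged; supernatant A540 read. Hemolysis % = (A−A0)/(Atotal−A0)×100, with water as 0% and 0.1 vol% Triton X-100 as full lysis.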"}, "[7]": {"test": "Selectivity index, ratio of HC50 for induction of hemolysis in human RBC to MIC for Escherichia coli"}, "Staphylococcus aureus [8]": {"tested_on": "Staphylococcus aureus", "test": "Antibacterial activity against Staphylococcus aureus incubated for 24 hrs", "assay_type": "functional", "method_in_brief": "as §5"}, "Escherichia coli [9]": {"tested_on": "Escherichia coli", "test": "Induction of membrane depolarization in Escherichia coli at 32 ug/ml after 0 to 20 mins by […] dye based assay", "assay_type": "functional", "method_in_brief": "(§6)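 Membrane-potential dye DiSC3(5) taken up by S. aureus or E. coli; depolarization followed as rise in dye fluorescence after adding compounds at 32 µg/mL.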"}, "[10]": {"test": "Selectivity index, ratio of HC50 for induction of hemolysis in human RBC to MIC for Staphylococcus aureus"}, "Escherichia coli [11]": {"tested_on": "Escherichia coli", "test": "Induction of biofilm disruption in Escherichia coli assessed as reduction in log bacterial burden at 32 ug/ml after 72 hrs by confocal laser-scanning microscopy", "assay_type": "functional", "conditions": "in the assay text read “after 24 hrs” for “after 72 hrs”", "method_in_brief": "as §2"}, "Staphylococcus aureus [12]": {"tested_on": "Staphylococcus aureus", "test": "Induction of biofilm disruption in Staphylococcus aureus assessed as mature biofilm thickness at 32 ug/ml after 24 hrs by SYTO 9 dye based confocal laser-scanning microscopy (reference value: 14 to 18 um)", "assay_type": "functional", "method_in_brief": "(§7)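 Biofilms grown on glass coverslips from ~10^5 CFU/mL: S. aureus in nutrient medium + 1% glucose + 1% NaCl, 24 h; E. coli in M9 + 0.5% glycerol + 0.02% casamino acid, 72 h; stationary, 37 °C. After PBS wash, treated 24 h at 37 °C with 32 µg/mL in the same medium; media-only control. Stained with SYTO 9 (5 µM), imaged by confocal microscopy.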"}, "[13]": {"test": "Toxicity in HEK293 cells assessed as cell density level at 16 ug/ml incubated for 24 hrs by calcein AM and propidium iodide dye based fluorescence microscopy", "conditions": "human, hek293, 24 h", "method_in_brief": "as §1"}, "Staphylococcus aureus [14]": {"tested_on": "Staphylococcus aureus", "test": "as §3, with “dose by FEI field emission scanning electron microscopy relative to un-treated control” for “dose”", "assay_type": "functional, organism-based", "method_in_brief": "as §4"}, "Escherichia coli [15]": {"tested_on": "Escherichia coli", "test": "Induction of membrane permeabilization in Escherichia coli at 32 ug/ml after 0 to 20 mins by propidium iodide dye based assay", "assay_type": "functional", "method_in_brief": "(§8)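 Membrane permeabilization of S. aureus or E. coli followed as increase in propidium iodide fluorescence after adding compounds at 32 µg/mL.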"}, "Staphylococcus aureus [16]": {"tested_on": "Staphylococcus aureus", "test": "Antibacterial activity against methicillin-resistant Staphylococcus aureus incubated for 24 hrs", "assay_type": "functional", "method_in_brief": "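MRSA (ATCC 33591) from a 6 h culture (~10^9 CFU/mL), diluted to ~10^5 CFU/mL in medium. Compounds in water, 2-fold serial dilutions, combined with the bacteria at 1:3 by volume and incubated 24 h at 37 °C. OD600 read. MIC is the lowest concentration whose OD matches the media-only control. Triplicate wells; experiments repeated at least twice.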"}, "[17]": {"test": "Toxicity in HEK293 cells assessed as induction of cell death at 32 ug/ml incubated for 24 hrs by calcein AM and propidium iodide dye based fluorescence microscopy", "conditions": "human, hek293, 24 h", "method_in_brief": "as §1"}, "Staphylococcus aureus [18]": {"tested_on": "Staphylococcus aureus", "test": "Induction of membrane depolarization in Staphylococcus aureus at 32 ug/ml after 0 to 20 mins by […] dye based assay", "assay_type": "functional", "method_in_brief": "as §6"}, "Mus musculus [19]": {"tested_on": "Mus musculus", "test": "Toxicity in topically dosed mouse assessed as induction of abnormal skin reaction at 200 mg/kg by OECD425 guidelines based method", "assay_type": "organism-based", "conditions": "in vivo, topical_or_ocular"}, "[20]": {"test": "Toxicity in topically dosed mouse by OECD425 guidelines based method", "assay_type": "organism-based", "conditions": "in vivo, topical or ocular"}, "Escherichia coli [21]": {"tested_on": "Escherichia coli", "test": "Induction of biofilm disruption in Escherichia coli assessed as mature biofilm thickness at 32 ug/ml after 24 hrs by SYTO 9 dye based confocal laser-scanning microscopy (reference value: 14 to 18 um)", "assay_type": "functional", "method_in_brief": "as §7"}, "Staphylococcus aureus [22]": {"tested_on": "Staphylococcus aureus", "test": "as §3, with “dose relative to un-treated control” for “dose”", "assay_type": "functional", "set-up": "scale not given: the % may be the effect or the level left", "method_in_brief": "as §4"}, "Staphylococcus aureus [23]": {"tested_on": "Staphylococcus aureus", "test": "Induction of biofilm disruption in Staphylococcus aureus after 24 hrs by confocal laser-scanning microscopy", "assay_type": "functional", "method_in_brief": "as §7"}, "[24]": {"test": "Induction of membrane hydration changes in Laurdan dye containing DPPG:DPPE (88:12) liposomes assessed as reduction in general polarization at 25 to 100 ug/ml by luminescence spectrometry", "assay_type": "physicochemical", "method_in_brief": "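Liposomes of 0.5 mM DPPG:DPPE (88:12) or 0.5 mM DPPC with Laurdan (lipid:dye 100:1), hydrated in PBS pH 7.4, 10 freeze–thaw cycles, sonicated 15 min at 70 °C. Compounds added in PBS (lipid:compound 7.4:1), tested at 25, 50, 100 µg/mL; emission at 440 and 490 nm (ex 350 nm), 37 °C. GP = (I440−I490)/(I440+I490).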"}, "Staphylococcus aureus [25]": {"tested_on": "Staphylococcus aureus", "test": "Induction of membrane permeabilization in Staphylococcus aureus at 32 ug/ml after 0 to 20 mins by propidium iodide dye based assay", "assay_type": "functional", "method_in_brief": "as §8"}}, "note": "Calls of active or inactive are those of the source. The rule behind the calls is not given here.", "data": [{"molecule": "CCCCCCNC(=O)C[N+](C)(C)CCCCCCCCCCCC[N+](C)(C)CC(=O)NCCCCCC.[Br-].[Br-]", "values": [{"measurement": "Activity", "setting": "[1]", "value": "Non-Toxic"}, {"measurement": "FC", "setting": "Staphylococcus aureus [2]", "value": 9.2}, {"measurement": "Activity", "setting": "Staphylococcus aureus [3]", "value": 5.3, "unit": "log10CFU/g"}, {"measurement": "Activity", "setting": "Mus musculus [4]", "value": "Non-Toxic"}, {"measurement": "MIC", "setting": "Escherichia coli [5]", "value": 2, "unit": "µg/mL"}, {"measurement": "HC50 at 1 h", "setting": "[6]", "value": 805, "unit": "µg/mL"}, {"measurement": "Selectivity Index", "setting": "[7]", "value": 402}, {"measurement": "MIC", "setting": "Staphylococcus aureus [8]", "value": 1, "unit": "µg/mL"}, {"measurement": "Activity", "setting": "Escherichia coli [9]", "value": "Active"}, {"measurement": "Selectivity Index", "setting": "[10]", "value": 805}, {"measurement": "FC", "setting": "Escherichia coli [11]", "value": 7.1}, {"measurement": "Activity", "setting": "Staphylococcus aureus [12]", "value": "2 - 3 um"}, {"measurement": "Activity", "setting": "[13]", "value": "Non-Toxic"}, {"measurement": "Activity", "setting": "Staphylococcus aureus [14]", "value": "Active"}, {"measurement": "Activity", "setting": "Escherichia coli [15]", "value": "Active"}, {"measurement": "MIC", "setting": "Staphylococcus aureus [16]", "value": 2, "unit": "µg/mL"}, {"measurement": "Activity", "setting": "[17]", "value": "Non-Toxic"}, {"measurement": "Activity", "setting": "Staphylococcus aureus [18]", "value": "Active"}, {"measurement": "Activity", "setting": "Mus musculus [19]", "value": "Non-Toxic"}, {"measurement": "LD50", "setting": "[20]", "value": "> 200", "unit": "mg/kg"}, {"measurement": "Activity", "setting": "Escherichia coli [21]", "value": "2 - 3 um"}, {"measurement": "Activity", "setting": "Staphylococcus aureus [22]", "value": ">99.999", "unit": "%"}, {"measurement": "MBEC", "setting": "Staphylococcus aureus [23]", "value": "31.2 to 62.5", "unit": "µg/mL"}, {"measurement": "Activity", "setting": "[24]", "value": "Active"}, {"measurement": "Activity", "setting": "Staphylococcus aureus [25]", "value": "Active"}]}]}
